Assay results taken from ChEMBL document CHEMBL1125382, “Benzazepinone calcium channel blockers. 2. Structure-activity and drug metabolism studies leading to potent antihypertensive agents. Comparison with benzothiazepinones” (J Med Chem, 1992).

Key:
Rattus norvegicus [1] = assay: In vivo evaluation for the percentage decrease in blood pressure at 135 umol/kg administered through oral route in spontaneously hypertensive rats and observed for 0-6 h.; format: functional
Summary of the method: (§1)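 Male spontaneously hypertensive rats, 15 weeks old, dosed by oral gavage at 135 μmol/kg. Blood pressure recorded directly via an indwelling abdominal aortic catheter exteriorized in the intrascapular region. Sampled over 20-s intervals every 5 min for 24 h. Value is the maximum percent fall in systolic pressure from predrug control within the stated period, mean of five rats.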

Oryctolagus cuniculus [2] = organism: Oryctolagus cuniculus; assay: Vasorelaxant effects in circumferential strips of potassium-depolarized rabbit aorta. (IC50 in rabbit aorta strips contracted with KCl(95% confidence interval)); format: functional, organism-based
Summary of the method: (§2)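 Circumferential strips of rabbit thoracic aorta, contracted by depolarization with 100 mM KCl, then exposed to various concentrations of compound.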

Rattus norvegicus [3] = assay: In vivo evaluation for the percentage decrease in blood pressure at 135 umol/kg administered through oral route in spontaneously hypertensive rats and observed for 12-18 h.; format: functional; summary of the method: as §1
Rattus norvegicus [4] = assay: In vivo evaluation for the percentage decrease in blood pressure at 135 umol/kg administered through oral route in spontaneously hypertensive rats and observed for 6-12 h.; format: functional; summary of the method: as §1
Oryctolagus cuniculus [5] = organism: Oryctolagus cuniculus; assay: In Vitro evaluation for the vasorelaxant effects in circumferential strips of potassium-depolarized rabbit aorta. (IC50 in rabbit aorta strips contracted with KCl; format: functional; summary of the method: as §2
[6] = In Vitro evaluation for the affinity for the diltiazem receptor in isolated guinea pig skeletal muscle microsomal preparations by inhibiting [3H]diltiazem binding; format: microsomes, Cavia porcellus, Muscle tissue
Summary of the method: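 Membranes from male guinea pig (350–450 g) hind-limb muscle, mainly quadriceps and gastrocnemius, in 50 mM Tris-HCl. 125–250 μg protein incubated with [3H]-d-cis-diltiazem and competing drug, 250 μL final, 30 °C for 1 h. Rapid GF/B filtration and scintillation counting. Nonspecific binding defined with 100 μM unlabeled diltiazem. Kd calculated from concentration–response curves for inhibition of specific binding; ±SEM.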

Oryctolagus cuniculus [7] = organism: Oryctolagus cuniculus; assay: In vitro evaluation for the vasorelaxant effects in circumferential strips of potassium-depolarized rabbit aorta. (IC50 in rabbit aorta strips contracted with KCl; format: functional; summary of the method: as §2
Rattus norvegicus [8] = assay: In vivo evaluation for the percentage decrease in blood pressure at 270 umol/kg administered through oral route in spontaneously hypertensive rats and observed for 12-18 h; format: functional

## COc1ccc([C@@H]2Cc3c(OC)cccc3N(CCN(C)C)C(=O)[C@@H]2OC(C)=O)cc1.Cl
Rattus norvegicus [1]
  Decrease: 0%
Oryctolagus cuniculus [2]; Oryctolagus cuniculus, Aorta
  IC50: 2400 nM
Rattus norvegicus [3]
  Decrease: 1%
Rattus norvegicus [4]
  Decrease: 0%

## COc1ccc([C@@H]2Cc3c(cccc3C(F)(F)F)N(C[C@@H]3CCCN3)C(=O)[C@@H]2O)cc1
Rattus norvegicus [1]
  Decrease: 30%
Oryctolagus cuniculus [5]
  IC50: 95 nM
Rattus norvegicus [3]
  Decrease: 27%
Rattus norvegicus [4]
  Decrease: 26%

## COc1ccc([C@H]2Cc3cc(C(F)(F)F)ccc3N(CCN(C)C)C(=O)[C@H]2OC(C)=O)cc1.Cl (stereo in doubt)
Rattus norvegicus [1]
  Decrease: 7%
[6]
  Kd: 6300 nM
Oryctolagus cuniculus [2]; Oryctolagus cuniculus, Aorta
  IC50: > 10000 nM
Rattus norvegicus [3]
  Decrease: 7%
Rattus norvegicus [4]
  Decrease: 8%

## COc1ccc([C@@H]2Cc3c(Cl)cccc3N(CCN(C)C)C(=O)[C@@H]2OC(C)=O)cc1
Rattus norvegicus [1]
  Decrease: 9%
Oryctolagus cuniculus [2]; Oryctolagus cuniculus, Aorta
  IC50: 1600 nM
Rattus norvegicus [3]
  Decrease: 11%
Rattus norvegicus [4]
  Decrease: 8%

## COc1ccc([C@@H]2Cc3cc(C(F)(F)F)ccc3N(CCN(C)C)C(=O)[C@@H]2OC(C)=O)cc1.Cl
Rattus norvegicus [3]
  Decrease: 18%
Rattus norvegicus [4]
  Decrease: 19%

## COc1ccc([C@@H]2Cc3c(cccc3C(F)(F)F)N(C[C@H]3CCCN3)C(=O)[C@@H]2OC(C)=O)cc1
Rattus norvegicus [1]
  Decrease: 21%
Oryctolagus cuniculus [2]; Oryctolagus cuniculus, Aorta
  IC50: 630 nM
Rattus norvegicus [3]
  Decrease: 26%
Rattus norvegicus [4]
  Decrease: 22%

## COc1ccc([C@H]2Cc3cc(Cl)ccc3N(CCN(C)C)C(=O)[C@H]2OC(C)=O)cc1 (relative stereo)
Rattus norvegicus [1]
  Decrease: 1%
[6]
  Kd: 8200 nM
Rattus norvegicus [3]
  Decrease: 9%
Rattus norvegicus [4]
  Decrease: 4%

## COc1ccc([C@H]2Cc3c(cccc3C(F)(F)F)N(CCN(C)C)C(=O)[C@@H]2OC(C)=O)cc1.Cl (relative stereo)
Rattus norvegicus [1]
  Decrease: 5%
Oryctolagus cuniculus [7]; Oryctolagus cuniculus, Aorta
  IC50: > 10000 nM
[6]
  Kd: 3800 nM
Rattus norvegicus [3]
  Decrease: 11%
Rattus norvegicus [4]
  Decrease: 9%

## COc1ccc([C@H]2Cc3cc(Cl)ccc3N(CCN(C)C)C(=O)[C@@H]2OC(C)=O)cc1
Rattus norvegicus [1]
  Decrease: 12%
[6]
  Kd: 690 nM
Rattus norvegicus [3]
  Decrease: 12%
Rattus norvegicus [4]
  Decrease: 12%

## COc1ccc([C@@H]2Cc3cc(C(F)(F)F)ccc3N(CCN(C)C)C(=O)[C@@H]2OC(C)=O)cc1.Cl (stereo in doubt)
Rattus norvegicus [1]
  Decrease: 19%
[6]
  Kd: 180 nM
Oryctolagus cuniculus [2]; Oryctolagus cuniculus, Aorta
  IC50: 1600 nM
Rattus norvegicus [3]
  Decrease: 19%
Rattus norvegicus [4]
  Decrease: 22%

## COc1ccc([C@@H]2Cc3cc(C(F)(F)F)ccc3N(CCN(C)C)C(=O)[C@@H]2O)cc1.Cl
Rattus norvegicus [1]
  Decrease: 8%
Rattus norvegicus [3]
  Decrease: 14%
Rattus norvegicus [4]
  Decrease: 9%

## COc1ccc([C@@H]2Cc3c(cccc3C(F)(F)F)N(CCN(C)C)C(=O)[C@@H]2O)cc1
Rattus norvegicus [1]
  Decrease: 21%
Oryctolagus cuniculus [2]; Oryctolagus cuniculus, Aorta
  IC50: 300 nM
Rattus norvegicus [3]
  Decrease: 28%
Rattus norvegicus [4]
  Decrease: 26%

## COc1ccc([C@@H]2Cc3cc(OC)ccc3N(CCN(C)C)C(=O)[C@@H]2OC(C)=O)cc1.Cl
Rattus norvegicus [1]
  Decrease: 15%
Rattus norvegicus [3]
  Decrease: 10%
Rattus norvegicus [4]
  Decrease: 8%

## COc1ccc([C@@H]2Sc3ccccc3N(CCN(C)C)C(=O)[C@@H]2OC(C)=O)cc1 [DILTIAZEM]
Oryctolagus cuniculus [5]
  IC50: 1800 nM

## COc1ccc([C@@H]2Sc3ccccc3N(CCN(C)C)C(=O)[C@@H]2OC(C)=O)cc1 (relative stereo) [DILTIAZEM]
Rattus norvegicus [1]
  Decrease: 23%
[6]
  Kd: 200 nM
Oryctolagus cuniculus [2]; Oryctolagus cuniculus, Aorta
  IC50: 210 nM
Rattus norvegicus [3]
  Decrease: 17%
Rattus norvegicus [4]
  Decrease: 12%

## COc1ccc([C@@H]2Sc3cc(Cl)ccc3N(CCN(C)C)C(=O)[C@@H]2OC(C)=O)cc1 [CLENTIAZEM]
Oryctolagus cuniculus [7]
  IC50: 240 nM
[6]
  Kd: 81 nM

## COc1ccc([C@@H]2Sc3cc(Cl)ccc3N(CCN(C)C)C(=O)[C@@H]2OC(C)=O)cc1 (relative stereo) [CLENTIAZEM]
Rattus norvegicus [1]
  Decrease: 41%
[6]
  Kd: 95 nM
Rattus norvegicus [3]
  Decrease: 24%
Rattus norvegicus [4]
  Decrease: 26%

## COc1ccc(C2Sc3cc(OC)ccc3N(CCN(C)C)C(=O)C2OC(C)=O)cc1 (stereo not given)
Oryctolagus cuniculus [7]; Oryctolagus cuniculus, Aorta
  IC50: 120 nM
[6]
  Kd: 42 nM

## COc1ccc([C@@H]2Cc3c(cccc3C(F)(F)F)N(CCN(C)C)C(=O)[C@@H]2OC(C)=O)cc1.Cl
Rattus norvegicus [1]
  Decrease: 24%
Oryctolagus cuniculus [7]; Oryctolagus cuniculus, Aorta
  IC50: 240 nM
Rattus norvegicus [3]
  Decrease: 24%
Rattus norvegicus [4]
  Decrease: 26%

## CNCCN1C(=O)[C@H](OC(C)=O)[C@H](c2ccc(OC)cc2)Cc2c1cccc2C(F)(F)F
Rattus norvegicus [1]
  Decrease: 32%
Oryctolagus cuniculus [2]; Oryctolagus cuniculus, Aorta
  IC50: 180 nM
Rattus norvegicus [3]
  Decrease: 32%
Rattus norvegicus [4]
  Decrease: 34%

## COc1ccc([C@H]2Cc3c(cccc3C(F)(F)F)N(CCN(C)C)C(=O)[C@H]2OC(C)=O)cc1.Cl (stereo in doubt; 4n)
Rattus norvegicus [1]
  Decrease: 9%
[6]
  Kd: 2000 nM
Oryctolagus cuniculus [2]; Oryctolagus cuniculus, Aorta
  IC50: 4900 nM
Rattus norvegicus [3]
  Decrease: 9%
Rattus norvegicus [4]
  Decrease: 9%

## COc1ccc([C@@H]2Cc3c(cccc3C(F)(F)F)N(C[C@H]3CCCN3)C(=O)[C@@H]2O)cc1
Rattus norvegicus [1]
  Decrease: 17%
Oryctolagus cuniculus [2]; Oryctolagus cuniculus, Aorta
  IC50: 890 nM
Rattus norvegicus [3]
  Decrease: 18%
Rattus norvegicus [4]
  Decrease: 18%

## CNCCN1C(=O)[C@H](O)[C@H](c2ccc(OC)cc2)Cc2cc(C(F)(F)F)ccc21
Rattus norvegicus [1]
  Decrease: 14%
Oryctolagus cuniculus [7]; Oryctolagus cuniculus, Aorta
  IC50: 1900 nM
Rattus norvegicus [3]
  Decrease: 14%
Rattus norvegicus [4]
  Decrease: 15%

## CNCCN1C(=O)[C@H](O)[C@H](c2ccc(OC)cc2)Cc2c1cccc2C(F)(F)F
Rattus norvegicus [1]
  Decrease: 16%
Oryctolagus cuniculus [7]; Oryctolagus cuniculus, Aorta
  IC50: 690 nM
Rattus norvegicus [3]
  Decrease: 22%
Rattus norvegicus [4]
  Decrease: 20%

## COc1ccc([C@H]2Cc3c(cccc3C(F)(F)F)N(CCN(C)C)C(=O)[C@H]2OC(C)=O)cc1.Cl (stereo in doubt; 4p)
[6]
  Kd: 1200 nM
Oryctolagus cuniculus [2]
  IC50: 3900 nM
Rattus norvegicus [3]
  Decrease: 7%
Rattus norvegicus [4]
  Decrease: 8%

## CNCCN1C(=O)[C@H](OC(C)=O)[C@H](c2ccc(OC)cc2)Cc2cc(C(F)(F)F)ccc21
Rattus norvegicus [1]
  Decrease: 28%
Oryctolagus cuniculus [7]; Oryctolagus cuniculus, Aorta
  IC50: 880 nM
Rattus norvegicus [3]
  Decrease: 31%
Rattus norvegicus [4]
  Decrease: 29%

## COc1ccc([C@@H]2Cc3c(cccc3C(F)(F)F)N(CC(=O)O)C(=O)[C@@H]2OC(C)=O)cc1
Rattus norvegicus [1]
  Decrease: 6%
Oryctolagus cuniculus [7]; Oryctolagus cuniculus, Aorta
  IC50: > 3000 nM
Rattus norvegicus [3]
  Decrease: 4%
Rattus norvegicus [4]
  Decrease: 3%

## COc1ccc([C@@H]2Cc3c(cccc3C(F)(F)F)N(C[C@H]3CCCN3C)C(=O)[C@@H]2OC(C)=O)cc1
Rattus norvegicus [1]
  Decrease: 20%
Oryctolagus cuniculus [2]; Oryctolagus cuniculus, Aorta
  IC50: 1100 nM
Rattus norvegicus [3]
  Decrease: 18%
Rattus norvegicus [4]
  Decrease: 21%

## COc1ccc([C@@H]2Cc3c(cccc3C(F)(F)F)N(C[C@@H]3CCCN3C)C(=O)[C@@H]2OC(C)=O)cc1
Rattus norvegicus [1]
  Decrease: 30%
Oryctolagus cuniculus [7]; Oryctolagus cuniculus, Aorta
  IC50: 520 nM
Rattus norvegicus [3]
  Decrease: 29%
Rattus norvegicus [4]
  Decrease: 29%

## COc1ccc([C@@H]2Cc3c(cccc3C(F)(F)F)N(CC=O)C(=O)[C@@H]2OC(C)=O)cc1
Oryctolagus cuniculus [5]
  IC50: > 3000 nM

## COc1ccc([C@@H]2Cc3c(cccc3C(F)(F)F)N(C[C@@H]3CCCN3)C(=O)[C@@H]2OC(C)=O)cc1
Rattus norvegicus [1]
  Decrease: 45%
Rattus norvegicus [3]
  Decrease: 38%
Rattus norvegicus [4]
  Decrease: 39%

## COc1ccc([C@@H]2Cc3ccc(Cl)cc3N(CCN(C)C)C(=O)[C@@H]2OC(C)=O)cc1
Rattus norvegicus [1]
  Decrease: 7%
Oryctolagus cuniculus [7]; Oryctolagus cuniculus, Aorta
  IC50: 7700 nM
Rattus norvegicus [3]
  Decrease: 4%
Rattus norvegicus [4]
  Decrease: 2%

## COc1ccc([C@@H]2Cc3c(cccc3C(F)(F)F)N(CCN(C)C)C(=O)[C@@H]2OC(C)=O)cc1.Cl (stereo in doubt)
Rattus norvegicus [1]
  Decrease: 31%
[6]
  Kd: 120 nM
Oryctolagus cuniculus [2]; Oryctolagus cuniculus, Aorta
  IC50: 150 nM
Rattus norvegicus [3]
  Decrease: 30%
Rattus norvegicus [4]
  Decrease: 27%

## COc1ccc([C@@H]2Cc3ccccc3N(CCN(C)C)C(=O)[C@@H]2OC(C)=O)cc1.Cl
Rattus norvegicus [1]
  Decrease: 8%
Rattus norvegicus [8]
  Decrease: 13%
[6]
  Kd: 5100 nM
Oryctolagus cuniculus [2]; Oryctolagus cuniculus, Aorta
  IC50: 4700 nM
Rattus norvegicus [4]
  Decrease: 8%

## COc1ccc([C@@H]2Cc3c(cccc3C(F)(F)F)N(CCO)C(=O)[C@@H]2OC(C)=O)cc1
Rattus norvegicus [1]
  Decrease: 1%
Rattus norvegicus [3]
  Decrease: 4%
Rattus norvegicus [4]
  Decrease: 3%

## COc1ccc([C@@H]2Cc3cc(Cl)ccc3N(CCN(C)C)C(=O)[C@@H]2OC(C)=O)cc1
Rattus norvegicus [1]
  Decrease: 13%
Rattus norvegicus [8]
  Decrease: 18%
Oryctolagus cuniculus [2]; Oryctolagus cuniculus, Aorta
  IC50: 1500 nM
Rattus norvegicus [4]
  Decrease: 14%
